Assay results collected from several papers.
Lines come from different studies, so protocols differ.
MRGPRX2: Mas-related G-protein coupled receptor member X2 (MRGPRX2, Homo sapiens, UniProt Q96LB1)
1-deoxy-D-xylulose-5-phosphate synthase: 1-deoxy-D-xylulose-5-phosphate synthase (Mycobacterium tuberculosis, UniProt P9WNS3)

SMILES	target	test	setting	measurement	value
CC(=O)C1=CC[C@H]2[C@@H]3CCC4=CC(=O)CC[C@]4(C)[C@H]3CC[C@]12C	Steroid 17-alpha-hydroxylase/17,20 lyase (CYP17A1, Homo sapiens, UniProt P05093)	binding, absorbance	–	Kd	540 nM
Cc1c(Cc2cccc(N(C)S(=O)(=O)CCCN3CCN(c4ccc(Nc5c(C(N)=O)cnc6ccc(-c7cnc8ccccc8c7)cc56)cc4C(F)(F)F)CC3)c2)c(=O)oc2cc(OC(=O)N(C)C)ccc12	Dual specificity mitogen-activated protein kinase kinase 1 (MAP2K1, Homo sapiens, UniProt Q02750)	enzyme activity, inhibitor, mobility shift	–	IC50	4.97 µM
CC[C@H](C)[C@H](NC(=O)[C@H](CCC(=O)O)NC(=O)[C@H](CCC(=O)O)NC(=O)[C@H](C)NC(C)=O)C(=O)N[C@@H](CCC(=O)O)C(=O)O	MRGPRX2	calcium signal, agonist	–	EC50	> 20 µM
CC(C)=CCc1c(O)cc2c(c1O)C(=O)C[C@@H](c1ccc(O)cc1)O2	Cytochrome P450 1A1 (CYP1A1, Homo sapiens, UniProt P04798)	enzyme activity, inhibitor, fluorescence	15 min, pH 7.4	Ki	590 nM
O=C(N/N=C/c1cc2c(s1)CCCC2)c1cccs1	1-deoxy-D-xylulose-5-phosphate synthase	enzyme activity, inhibitor	–	IC50	30 µM
Nc1ncc(-c2nc(N3CCOCC3)nc(N3CCOCC3)n2)c(C(F)F)n1	Phosphatidylinositol 4,5-bisphosphate 3-kinase catalytic subunit alpha isoform (PIK3CA, Homo sapiens, UniProt P42336)	ligand displacement, TR-FRET	–	IC50	0.0219 µM
O=C(COc1ccc(Cl)cc1Cl)N/N=C/c1cc2c(s1)CCCC2	1-deoxy-D-xylulose-5-phosphate synthase	enzyme activity, inhibitor	–	IC50	43.1 µM
Cc1cn(C2CCN(Cc3cccc(Oc4cccc(O)c4)c3)CC2)c(=O)[nH]c1=O	Thymidylate kinase (tmk, Mycobacterium tuberculosis, UniProt P9WKE1)	enzyme activity, inhibitor, absorbance	–	IC50	3.3 µM
NC(=O)[C@@H]1CCCN1C(=O)[C@H](CCC(=O)O)NC(=O)[C@@H]1CCC(=O)N1	MRGPRX2	calcium signal, agonist	–	EC50	> 20 µM
COC(=O)Nc1nc2cc(C(=O)c3ccc(F)cc3)ccc2[nH]1	Vascular endothelial growth factor receptor 2 (KDR, Homo sapiens, UniProt P35968)	enzyme activity, inhibitor, TR-FRET	–	IC50	0.47 µM
